Experimental data published in ChEMBL document CHEMBL1130136, “Novel biological response modifiers: phthalimides with tumor necrosis factor-alpha production-regulating activity” (J Med Chem, 1997).
In brackets after ≈: the same amount, converted by molar mass.

Experiments:
HL-60 [1] = assay: Amount of tumor necrosis factor-alpha produced by human leukemia cell line (HL-60) stimulated with 10 nM12-O-tetradecanoylphorbol 13-acetate (TPA) at 0.3 uM, measured by ELISA.; type: functional
Outline: (§1)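 HL-60 cells (2.5 × 10⁵ in 0.5 mL, i.e. 5 × 10⁵/mL), growing exponentially in RPMI1640 + 10% FBS, were exposed to 10 nM TPA or 50 nM OA together with 0.3 μM test compound for 16 h at 37 °C. Secreted TNF-α was quantified by ELISA and expressed as % of inducer-alone production. Each run was done in duplicate or triplicate (mean taken) and repeated at least three times.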

HL-60 [2] = assay: Inhibition of 50 nM okadaic acid induced tumor necrosis factor-alpha production in human leukemia cell line (HL-60) by 0.3 uM.; type: functional; outline: as §1
HL-60 [3] = assay: Amount of tumor necrosis factor-alpha produced by human leukemia cell line (HL-60) stimulated with 10 nM12-O-tetradecanoylphorbol 13-acetate (TPA) at 0.3 uM, measured by ELISA; type: functional; outline: as §1
HL-60 [4] = assay: Tumor necrosis factor-alpha production in human leukemia cell line (HL-60) stimulated with 10 nM 12-O-tetradecanoylphorbol 13-acetate (TPA) at 30 uMolar.; type: functional
Outline: (§2)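 HL-60 cells at 5 × 10⁵/mL in RPMI1640 + 10% FBS were co-treated with 30 μM test compound and either 10 nM TPA or 50 nM OA for 16 h at 37 °C. Culture-medium TNF-α was measured by ELISA and expressed as % of inducer-alone control. Cell counts were taken at harvest. Assays were run in duplicate or triplicate (mean taken), at least three times.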

HL-60 [5] = assay: Tumor necrosis factor-alpha production in human leukemia cell line (HL-60) stimulated with 50 nM okadaic acid (OA), at 30 uMolar.; type: functional; outline: as §2
WI-38 [6] = assay: The cytotoxicity of the compounds assessed using human embryonic lung fibroblast WI-38 cells at (99 micro M); type: functional, cell-based
Outline: (§3)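 WI-38 human embryonic lung fibroblasts (5 × 10³ cells/well) in RPMI1640 + 10% FCS were exposed to graded concentrations of compound for 48 h at 37 °C. Viability was read by WST-1 with 1-methoxy PMS (2 h, 37 °C; absorbance at 450 nm). IC50 was reported in μg/mL, with the μM equivalent in parentheses.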

WI-38 [7] = assay: In vitro cytotoxicity against human embryonic lung fibroblast WI-38 cells.; type: functional, cell-based; outline: as §3
WI-38 [8] = assay: The cytotoxicity of the compounds assessed using human embryonic lung fibroblast WI-38 cells at (97 micro M); type: functional, cell-based; outline: as §3
WI-38 [9] = assay: The cytotoxicity of the compounds assessed using human embryonic lung fibroblast WI-38 cells at (136 micro M); type: functional, cell-based; outline: as §3
WI-38 [10] = assay: The cytotoxicity of the compounds assessed using human embryonic lung fibroblast WI-38 cells at (83 micro M); type: functional, cell-based; outline: as §3
WI-38 [11] = assay: The cytotoxicity of the compounds assessed using human embryonic lung fibroblast WI-38 cells at (121 micro M); type: functional, cell-based; outline: as §3
WI-38 [12] = assay: The cytotoxicity of the compounds assessed using human embryonic lung fibroblast WI-38 cells at (264 micro M); type: functional, cell-based; outline: as §3
WI-38 [13] = assay: The cytotoxicity of the compounds assessed using human embryonic lung fibroblast WI-38 cells at (8 micro M); type: functional, cell-based; outline: as §3
WI-38 [14] = assay: The cytotoxicity of the compounds assessed using human embryonic lung fibroblast WI-38 cells at (39 micro M); type: functional, cell-based; outline: as §3
WI-38 [15] = assay: The cytotoxicity of the compounds assessed using human embryonic lung fibroblast WI-38 cells at (20 micro M); type: functional, cell-based; outline: as §3
WI-38 [16] = assay: The cytotoxicity assessed using human embryonic lung fibroblast WI-38 cells.; type: functional, cell-based; outline: as §3
WI-38 [17] = assay: The cytotoxicity of the compounds assessed using human embryonic lung fibroblast WI-38 cells at (25 micro M); type: functional, cell-based; outline: as §3
WI-38 [18] = assay: The cytotoxicity of the compounds assessed using human embryonic lung fibroblast WI-38 cells at (53 micro M); type: functional, cell-based; outline: as §3
WI-38 [19] = assay: The cytotoxicity of the compounds assessed using human embryonic lung fibroblast WI-38 cells at (40 micro M); type: functional, cell-based; outline: as §3

SMILES	Amount of TNF-alpha (HL-60 [4]) [%]	Amount of TNF-alpha (HL-60 [5]) [%]	other results
CC(=O)Nc1ccc([C@H](C)N2C(=O)c3c(F)c(F)c(F)c(F)c3C2=O)cc1			Amount of TNF-alpha (HL-60 [1]): 268%; Amount of TNF-alpha (HL-60 [2]): 80%
C[C@@H](c1ccc([N+](=O)[O-])cc1)N1C(=O)c2c(F)c(F)c(F)c(F)c2C1=O			Amount of TNF-alpha (HL-60 [3]): 268%; Amount of TNF-alpha (HL-60 [2]): 32%
CCc1cccc(C)c1N1C(=O)c2ccccc2C1=O	188	82	IC50 (WI-38 [6]): 26.2 µg/mL (≈ 98.8 µM)
C[C@H](c1ccc([N+](=O)[O-])cc1)N1C(=O)c2c(F)c(F)c(F)c(F)c2C1=O			Amount of TNF-alpha (HL-60 [3]): 239%; Amount of TNF-alpha (HL-60 [2]): 27%
Cc1cc(C)cc(N2C(=O)c3ccccc3C2=O)c1	136	89	IC50 (WI-38 [7]): > 100 µg/mL
Cc1cccc(C(C)C)c1N1C(=O)c2ccccc2C1=O	234	33	IC50 (WI-38 [8]): 28.1 µg/mL (≈ 101 µM)
C[C@@H](c1ccc(N)cc1)N1C(=O)c2c(F)c(F)c(F)c(F)c2C1=O			Amount of TNF-alpha (HL-60 [3]): 262%; Amount of TNF-alpha (HL-60 [2]): 38%
CC(C)c1cccc(C(C)C)c1N1C(=O)c2c(Br)c(Br)c(Br)c(Br)c2C1=O	235	3	
CCc1cccc(CC)c1N1C(=O)c2ccccc2C1=O	453	53	IC50 (WI-38 [9]): 38 µg/mL (≈ 136 µM)
C[C@@H](c1ccccc1)N1C(=O)c2c(F)c(F)c(F)c(F)c2C1=O			Amount of TNF-alpha (HL-60 [3]): 143%; Amount of TNF-alpha (HL-60 [2]): 70%; IC50 (WI-38 [10]): 26.8 µg/mL (≈ 82.9 µM)
Cc1ccccc1N1C(=O)c2ccccc2C1=O	100	68	IC50 (WI-38 [7]): > 100 µg/mL
O=C1c2ccccc2C(=O)N1c1ccccc1[N+](=O)[O-]	89	53	IC50 (WI-38 [7]): > 100 µg/mL
CC(C)c1cccc(C(C)C)c1N1C(=O)c2ccc([N+](=O)[O-])cc2C1=O	683	54	IC50 (WI-38 [11]): 42.7 µg/mL (≈ 121 µM)
CC(C)c1cccc(C(C)C)c1N1C(=O)c2cccc([N+](=O)[O-])c2C1=O	792	54	IC50 (WI-38 [12]): 93.1 µg/mL (≈ 264 µM)
C[C@@H](c1cccc2ccccc12)N1C(=O)c2c(F)c(F)c(F)c(F)c2C1=O			Amount of TNF-alpha (HL-60 [3]): 101%; Amount of TNF-alpha (HL-60 [2]): 101%; IC50 (WI-38 [13]): 2.8 µg/mL (≈ 7.5 µM)
CC(C)c1cccc(C(C)C)c1N1C(=O)c2ccc(O)cc2C1=O	153	7	IC50 (WI-38 [14]): 12.7 µg/mL (≈ 39.3 µM)
CC(C)c1cccc(C(C)C)c1N1C(=O)c2cccc(O)c2C1=O	239	64	IC50 (WI-38 [7]): > 100 µg/mL
CCc1cccc(C(C)C)c1N1C(=O)c2ccccc2C1=O	255	26	IC50 (WI-38 [15]): 6 µg/mL (≈ 20.5 µM)
O=C1c2ccccc2C(=O)N1c1ccccc1 [N-PHENYL-PHTHALIMIDE]	100	61	IC50 (WI-38 [7]): > 100 µg/mL
CC(C)c1cccc(C(C)C)c1N1C(=O)c2c(Cl)c(Cl)c(Cl)c(Cl)c2C1=O	250	19	IC50 (WI-38 [7]): > 100 µg/mL
O=C1CCC(N2C(=O)c3ccccc3C2=O)C(=O)N1 (centres undefined) [THALIDOMIDE]	135	58	IC50 (WI-38 [16]): > 100 µg/mL
CC(C)c1cccc(C(C)C)c1N1C(=O)c2cccc(N)c2C1=O	248	21	IC50 (WI-38 [17]): 8.1 µg/mL (≈ 25.1 µM)
CC(C)c1cccc(C(C)C)c1N1C(=O)c2ccc(N)cc2C1=O	242	28	IC50 (WI-38 [18]): 17.4 µg/mL (≈ 54 µM)
CC/N=C1\c2ccccc2C(=O)N1c1c(C(C)C)cccc1C(C)C	138	75	
C[C@H](c1ccccc1)N1C(=O)c2c(F)c(F)c(F)c(F)c2C1=O			Amount of TNF-alpha (HL-60 [3]): 97%; Amount of TNF-alpha (HL-60 [2]): 2%; IC50 (WI-38 [19]): 12.8 µg/mL (≈ 39.6 µM)
